Reference: ChEMBL document CHEMBL5674868, “Cancer Cells Hijack PRC2 to Modify Multiple Cytokine Pathways” (PLoS One, 2015)
Active and inactive are the calls of the source. The rule behind the calls is not given here.

Key:
Format in all cases: cell-based
[1] = target: Histone-lysine N-methyltransferase EZH2 (Homo sapiens) (UniProt Q15910); assay: Inhibition of EZH2 in human A549 cells assessed as effect on PITX2 mRNA level after 6 hrs by RT-PCR analysis
Summary of the method: (§1)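 Cells were treated for two four-day cycles with 2 μM GSK343 or UNC1999, then left untreated or stimulated with human IFNγ for 6 h. mRNA was measured by reverse transcription quantitative PCR and normalized to β-actin. Three biological replicates were run per treatment group.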

[2] = target: Histone-lysine N-methyltransferase EZH2 (Homo sapiens) (UniProt Q15910); assay: Inhibition of EZH2 in human A549 cells assessed as increase in LPS-induced IL-6 level for 24 hrs by multiplexing laser bead assay
Summary of the method: (§2)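 A549 cells were pretreated with vehicle or UNC1999 over two four-day cycles at 2 μM. They were seeded at 3×10^4/well, rested for 4 h, then exposed for 24 h to no stimulus, 5 μg/ml E. coli LPS or 10 U/ml TNFα. Secreted cytokines in the supernatants were quantified by a 41-plex laser bead assay.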

[3] = target: Histone-lysine N-methyltransferase EZH2 (Homo sapiens) (UniProt Q15910); assay: Inhibition of EZH2 in human MCF7 cells assessed as effect on HPRT mRNA level after 6 hrs by RT-PCR analysis in presence of IFN-gamma; summary of the method: as §1
[4] = target: Histone-lysine N-methyltransferase EZH2 (Homo sapiens) (UniProt Q15910); assay: Inhibition of EZH2 in human HeLa cells assessed as decrease in H3K27me3 levels at 2 uM after 6 hrs by Western blot analysis
[5] = target: Histone-lysine N-methyltransferase EZH2 (Homo sapiens) (UniProt Q15910); assay: Inhibition of EZH2 in human A549 cells assessed as increase in TNF-alpha-induced CXCL-1 level for 24 hrs by multiplexing laser bead assay; summary of the method: as §2
[6] = target: Histone-lysine N-methyltransferase EZH2 (Homo sapiens) (UniProt Q15910); assay: Inhibition of EZH2 in human MCF7 cells assessed as decrease in H3K27me3 levels at 2 uM after 6 hrs by Western blot analysis
[7] = target: Histone-lysine N-methyltransferase EZH2 (Homo sapiens) (UniProt Q15910); assay: Inhibition of EZH2 in human ASPC1 cells assessed as effect on IRF1 mRNA level after 6 hrs by RT-PCR analysis; summary of the method: as §1
[8] = target: Histone-lysine N-methyltransferase EZH2 (Homo sapiens) (UniProt Q15910); assay: Inhibition of EZH2 in human A549 cells assessed as increase in LPS-induced TGF-A level for 24 hrs by multiplexing laser bead assay; summary of the method: as §2
[9] = target: Histone-lysine N-methyltransferase EZH2 (Homo sapiens) (UniProt Q15910); assay: Inhibition of EZH2 in human A549 cells assessed as effect on IRF1 mRNA level after 6 hrs by RT-PCR analysis in presence of IFN-gamma; summary of the method: as §1
[10] = target: Histone-lysine N-methyltransferase EZH2 (Homo sapiens) (UniProt Q15910); assay: Inhibition of EZH2 in human ASPC1 cells assessed as effect on PITX2 mRNA level after 6 hrs by RT-PCR analysis in presence of IFN-gamma; summary of the method: as §1
[11] = target: Histone-lysine N-methyltransferase EZH2 (Homo sapiens) (UniProt Q15910); assay: Inhibition of EZH2 in human HeLa cells assessed as effect on HPRT mRNA level after 6 hrs by RT-PCR analysis; summary of the method: as §1
[12] = target: Histone-lysine N-methyltransferase EZH2 (Homo sapiens) (UniProt Q15910); assay: Inhibition of EZH2 in human A549 cells assessed as increase in IFN-gamma-induced CXCL10 level for 24 hrs by ELISA
Summary of the method: (§3)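 A549 cells were pretreated for two four-day cycles with 2 μM UNC1999 or with DMSO. They were seeded at 3×10^4/well, allowed to settle for 4 h, then given the indicated concentrations of IFNγ, IL1β, LPS or TNFα for 24 h. Secreted IL6, IL8 or CXCL10 in the supernatant was measured by ELISA in duplicate. n = 3; ANOVA followed by Fisher test.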

[13] = target: Histone-lysine N-methyltransferase EZH2 (Homo sapiens) (UniProt Q15910); assay: Inhibition of EZH2 in human MCF7 cells assessed as effect on IRF1 mRNA level after 6 hrs by RT-PCR analysis in presence of IFN-gamma
Summary of the method: (§4)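 Cells pretreated for two 4-day cycles with 2 µM GSK343 or UNC1999, then left unstimulated or given human IFNγ for 6 h. RNA reverse-transcribed and measured by quantitative PCR, normalized to β-actin. Three biological replicates per treatment group.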

[14] = target: Histone-lysine N-methyltransferase EZH2 (Homo sapiens) (UniProt Q15910); assay: Inhibition of EZH2 in human ASPC1 cells assessed as effect on HPRT mRNA level after 6 hrs by RT-PCR analysis in presence of IFN-gamma; summary of the method: as §1
[15] = target: Histone-lysine N-methyltransferase EZH2 (Homo sapiens) (UniProt Q15910); assay: Inhibition of EZH2 in human A549 cells assessed as effect on HPRT mRNA level after 6 hrs by RT-PCR analysis in presence of IFN-gamma; summary of the method: as §1
[16] = target: Histone-lysine N-methyltransferase EZH2 (Homo sapiens) (UniProt Q15910); assay: Inhibition of EZH2 in human A549 cells assessed as increase in LPS-induced IL-8 level for 24 hrs by multiplexing laser bead assay; summary of the method: as §2
[17] = target: Histone-lysine N-methyltransferase EZH2 (Homo sapiens) (UniProt Q15910); assay: Inhibition of EZH2 in human A549 cells assessed as increase in TNFalpha-induced CXCL10 level for 24 hrs by ELISA; summary of the method: as §3
[18] = target: Histone-lysine N-methyltransferase EZH2 (Homo sapiens) (UniProt Q15910); assay: Inhibition of EZH2 in human A549 cells assessed as increase in TNF-alpha-induced IL-8 level for 24 hrs by multiplexing laser bead assay; summary of the method: as §2
[19] = target: Histone-lysine N-methyltransferase EZH2 (Homo sapiens) (UniProt Q15910); assay: Inhibition of EZH2 in human A549 cells assessed as increase in TNF-alpha-induced IL-6 level for 24 hrs by multiplexing laser bead assay; summary of the method: as §2
[20] = target: Histone-lysine N-methyltransferase EZH2 (Homo sapiens) (UniProt Q15910); assay: Inhibition of EZH2 in human HeLa cells assessed as effect on IRF1 mRNA level after 6 hrs by RT-PCR analysis; summary of the method: as §1
[21] = target: Histone-lysine N-methyltransferase EZH2 (Homo sapiens) (UniProt Q15910); assay: Inhibition of EZH2 in human A549 cells assessed as increase in LPS-induced IL-8 level for 24 hrs by ELISA; summary of the method: as §3
[22] = target: Histone-lysine N-methyltransferase EZH2 (Homo sapiens) (UniProt Q15910); assay: Inhibition of EZH2 in human MCF7 cells assessed as effect on PITX2 mRNA level after 6 hrs by RT-PCR analysis in presence of IFN-gamma; summary of the method: as §4
[23] = target: Histone-lysine N-methyltransferase EZH2 (Homo sapiens) (UniProt Q15910); assay: Inhibition of EZH2 in human A549 cells assessed as increase in TNF-alpha-induced TGFA level for 24 hrs by multiplexing laser bead assay; summary of the method: as §2
[24] = target: Histone-lysine N-methyltransferase EZH2 (Homo sapiens) (UniProt Q15910); assay: Inhibition of EZH2 in human ASPC1 cells assessed as effect on IRF1 mRNA level after 6 hrs by RT-PCR analysis in presence of IFN-gamma; summary of the method: as §1
[25] = target: Histone-lysine N-methyltransferase EZH2 (Homo sapiens) (UniProt Q15910); assay: Inhibition of EZH2 in human ASPC1 cells assessed as effect on PITX2 mRNA level after 6 hrs by RT-PCR analysis; summary of the method: as §1
[26] = target: Histone-lysine N-methyltransferase EZH2 (Homo sapiens) (UniProt Q15910); assay: Inhibition of EZH2 in human A549 cells assessed as increase in TNF-alpha-induced CCL7 level for 24 hrs by multiplexing laser bead assay; summary of the method: as §2
[27] = target: Histone-lysine N-methyltransferase EZH2 (Homo sapiens) (UniProt Q15910); assay: Inhibition of EZH2 in human HeLa cells assessed as effect on HPRT mRNA level after 6 hrs by RT-PCR analysis in presence of IFN-gamma; summary of the method: as §1

Chain of Histone-lysine N-methyltransferase EZH2 (Homo sapiens) (Q15910 whole entry, looked up): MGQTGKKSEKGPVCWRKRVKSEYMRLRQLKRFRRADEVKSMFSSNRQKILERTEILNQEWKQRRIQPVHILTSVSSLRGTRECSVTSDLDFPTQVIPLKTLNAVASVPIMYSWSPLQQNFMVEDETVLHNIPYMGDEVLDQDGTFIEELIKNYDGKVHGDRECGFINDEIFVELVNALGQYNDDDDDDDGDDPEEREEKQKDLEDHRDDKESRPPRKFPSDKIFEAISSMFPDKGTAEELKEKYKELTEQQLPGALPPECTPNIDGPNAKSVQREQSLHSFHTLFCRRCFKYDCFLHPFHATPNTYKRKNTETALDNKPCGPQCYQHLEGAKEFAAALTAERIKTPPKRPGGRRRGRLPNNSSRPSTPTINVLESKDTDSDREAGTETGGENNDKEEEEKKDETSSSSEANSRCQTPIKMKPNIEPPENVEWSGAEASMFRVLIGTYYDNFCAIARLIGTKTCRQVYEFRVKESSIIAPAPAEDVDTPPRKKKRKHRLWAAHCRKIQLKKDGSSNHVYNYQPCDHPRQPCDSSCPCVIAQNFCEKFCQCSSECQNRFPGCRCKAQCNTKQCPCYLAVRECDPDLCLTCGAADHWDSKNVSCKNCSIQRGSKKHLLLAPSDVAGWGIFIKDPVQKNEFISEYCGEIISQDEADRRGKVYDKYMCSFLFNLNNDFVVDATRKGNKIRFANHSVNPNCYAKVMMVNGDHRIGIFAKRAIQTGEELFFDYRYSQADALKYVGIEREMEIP

CCCc1cc(C)[nH]c(=O)c1CNC(=O)c1cc(-c2ccc(N3CCN(C(C)C)CC3)nc2)cc2c1cnn2C(C)C
inhibition [1]: inactive
inhibition [2]: Active
inhibition [3]: inactive
inhibition [4]: Active
inhibition [5]: Active
inhibition [6]: Active
inhibition [7]: inactive
inhibition [8]: Active
inhibition [9]: inactive
inhibition [10]: inactive
inhibition [11]: inactive
inhibition [12]: Active
inhibition [13]: inactive
inhibition [14]: inactive
inhibition [15]: inactive
inhibition [16]: Active
inhibition [17]: Active
inhibition [18]: Active
inhibition [19]: Active
inhibition [20]: inactive
inhibition [21]: Active
inhibition [22]: inactive
inhibition [23]: Active
inhibition [24]: inactive
inhibition [25]: inactive
inhibition [26]: Active
inhibition [27]: inactive
